From the M2OR odorant receptor database come the findings set out here.

Common to all, as to conditions: stereoisomer not certain
The target of one assay is T1, OR10A7 (Homo sapiens) (UniProt Q8NGE5).
T1 sequence (whole entry): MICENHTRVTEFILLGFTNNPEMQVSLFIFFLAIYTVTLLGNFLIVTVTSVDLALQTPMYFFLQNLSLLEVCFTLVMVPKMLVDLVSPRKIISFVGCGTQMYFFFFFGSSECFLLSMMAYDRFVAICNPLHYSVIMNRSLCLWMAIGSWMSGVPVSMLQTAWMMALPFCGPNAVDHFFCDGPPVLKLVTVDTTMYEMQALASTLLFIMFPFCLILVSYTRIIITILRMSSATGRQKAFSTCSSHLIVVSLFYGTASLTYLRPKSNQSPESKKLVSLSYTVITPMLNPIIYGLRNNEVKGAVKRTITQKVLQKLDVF
In short, it runs like this:
(§1)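 Each receptor–molecule pair is labelled responsive or non-responsive (inactive) according to whether the original authors judged the measured signal statistically different from baseline. The data were taken from the main text and supplementary material of published papers and checked for typos and inconsistencies. Assay methods differed by source, with transient luciferase assays in mammalian cell lines being common.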

In a further assay the test system is T2, O5AN1.
T2 sequence (whole entry): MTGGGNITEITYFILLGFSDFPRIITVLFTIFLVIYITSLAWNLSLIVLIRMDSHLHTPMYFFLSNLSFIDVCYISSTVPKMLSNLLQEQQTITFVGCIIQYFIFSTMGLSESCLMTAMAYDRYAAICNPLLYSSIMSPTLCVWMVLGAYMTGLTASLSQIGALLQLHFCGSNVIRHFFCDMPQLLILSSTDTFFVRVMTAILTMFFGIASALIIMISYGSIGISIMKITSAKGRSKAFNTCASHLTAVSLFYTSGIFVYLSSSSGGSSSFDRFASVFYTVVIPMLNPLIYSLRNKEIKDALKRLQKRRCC
An outline of the steps:
as §1

In a further assay the target is T3, OR10A2 (Homo sapiens) (UniProt Q9H208).
T3 sequence (whole entry): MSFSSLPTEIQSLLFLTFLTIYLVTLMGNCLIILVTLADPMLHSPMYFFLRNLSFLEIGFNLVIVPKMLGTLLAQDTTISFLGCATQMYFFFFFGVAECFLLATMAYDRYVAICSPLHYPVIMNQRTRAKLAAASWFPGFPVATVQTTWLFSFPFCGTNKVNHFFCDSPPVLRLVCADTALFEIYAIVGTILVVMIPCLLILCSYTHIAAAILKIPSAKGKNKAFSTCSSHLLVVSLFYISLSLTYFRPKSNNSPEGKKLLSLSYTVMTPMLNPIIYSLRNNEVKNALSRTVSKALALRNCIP
An outline of the steps: as §1

Another assay has as its target T4, OR10A4 (Homo sapiens) (UniProt Q9H209).
T4 sequence (whole entry): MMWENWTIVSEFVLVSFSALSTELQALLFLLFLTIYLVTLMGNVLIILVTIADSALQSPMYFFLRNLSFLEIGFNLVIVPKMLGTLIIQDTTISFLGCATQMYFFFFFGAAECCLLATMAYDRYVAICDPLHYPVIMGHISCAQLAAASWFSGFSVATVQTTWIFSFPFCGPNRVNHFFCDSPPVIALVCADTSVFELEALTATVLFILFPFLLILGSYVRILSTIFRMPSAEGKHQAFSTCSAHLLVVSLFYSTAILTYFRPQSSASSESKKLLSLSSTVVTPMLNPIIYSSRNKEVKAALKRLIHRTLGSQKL
In short, it runs like this:
as §1

For a further assay, the target named is T5, OR10A5 (Homo sapiens) (UniProt Q9H207).
T5 sequence (whole entry): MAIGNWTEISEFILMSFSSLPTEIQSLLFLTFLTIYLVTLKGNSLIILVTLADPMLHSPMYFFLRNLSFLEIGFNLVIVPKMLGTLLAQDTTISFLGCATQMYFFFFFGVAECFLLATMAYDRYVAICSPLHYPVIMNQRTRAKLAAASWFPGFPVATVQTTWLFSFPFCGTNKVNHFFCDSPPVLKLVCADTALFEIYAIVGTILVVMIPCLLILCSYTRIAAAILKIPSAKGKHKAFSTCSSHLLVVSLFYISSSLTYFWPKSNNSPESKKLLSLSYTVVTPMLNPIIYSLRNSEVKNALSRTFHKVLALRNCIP
In short, it runs like this: as §1

For a further assay, the target named is T6, OR10A6 (Homo sapiens) (UniProt Q8NH74).
T6 sequence (whole entry): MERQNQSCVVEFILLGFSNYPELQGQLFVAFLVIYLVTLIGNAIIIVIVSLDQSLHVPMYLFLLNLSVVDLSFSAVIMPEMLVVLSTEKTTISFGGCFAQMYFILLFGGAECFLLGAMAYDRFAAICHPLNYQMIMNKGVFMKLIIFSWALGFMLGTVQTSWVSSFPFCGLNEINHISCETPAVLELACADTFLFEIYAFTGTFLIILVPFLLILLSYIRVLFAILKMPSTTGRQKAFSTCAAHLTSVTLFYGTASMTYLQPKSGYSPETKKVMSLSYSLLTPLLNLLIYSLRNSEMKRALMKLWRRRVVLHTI
In short, it runs like this:
as §1

The target of the next assay is OR10AC1 (Homo sapiens) (UniProt Q8NH08). An outline of the steps: as §1
Chain of OR10AC1 (Homo sapiens) (Q8NH08 whole entry): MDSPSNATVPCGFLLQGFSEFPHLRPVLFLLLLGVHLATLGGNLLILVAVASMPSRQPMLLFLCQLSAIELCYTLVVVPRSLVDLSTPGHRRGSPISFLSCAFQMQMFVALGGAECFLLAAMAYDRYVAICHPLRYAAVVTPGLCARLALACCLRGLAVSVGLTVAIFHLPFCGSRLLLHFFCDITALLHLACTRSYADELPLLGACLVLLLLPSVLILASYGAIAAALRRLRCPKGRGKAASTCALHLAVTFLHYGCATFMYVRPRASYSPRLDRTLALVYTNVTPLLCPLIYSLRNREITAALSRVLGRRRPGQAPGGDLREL
For another assay, the target named is T7, OR10AD1 (Homo sapiens) (UniProt Q8NGE0).
T7 sequence (whole entry): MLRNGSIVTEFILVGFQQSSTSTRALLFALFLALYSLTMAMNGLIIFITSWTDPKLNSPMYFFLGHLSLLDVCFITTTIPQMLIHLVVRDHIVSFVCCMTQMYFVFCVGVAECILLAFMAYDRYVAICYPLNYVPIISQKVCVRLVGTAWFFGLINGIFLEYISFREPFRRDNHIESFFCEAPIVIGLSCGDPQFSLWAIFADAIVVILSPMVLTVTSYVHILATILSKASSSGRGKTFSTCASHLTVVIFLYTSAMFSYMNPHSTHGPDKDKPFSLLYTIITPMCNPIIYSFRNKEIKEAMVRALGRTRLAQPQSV
In short, it runs like this: as §1

The target of a further assay is T8, OR10AG1 (Homo sapiens) (UniProt Q8NH19).
T8 sequence (whole entry): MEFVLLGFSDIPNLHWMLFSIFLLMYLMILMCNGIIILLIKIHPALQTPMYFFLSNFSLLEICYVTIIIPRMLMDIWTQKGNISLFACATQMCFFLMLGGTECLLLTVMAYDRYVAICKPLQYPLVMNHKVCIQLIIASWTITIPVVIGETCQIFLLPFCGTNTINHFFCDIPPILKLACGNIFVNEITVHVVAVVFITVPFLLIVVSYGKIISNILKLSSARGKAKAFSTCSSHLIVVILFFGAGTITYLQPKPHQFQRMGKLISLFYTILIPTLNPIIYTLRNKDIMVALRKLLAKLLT
An outline of the steps:
as §1

For another assay, the target named is T9, OR10C1 (Homo sapiens) (UniProt Q96KK4).
T9 sequence (whole entry): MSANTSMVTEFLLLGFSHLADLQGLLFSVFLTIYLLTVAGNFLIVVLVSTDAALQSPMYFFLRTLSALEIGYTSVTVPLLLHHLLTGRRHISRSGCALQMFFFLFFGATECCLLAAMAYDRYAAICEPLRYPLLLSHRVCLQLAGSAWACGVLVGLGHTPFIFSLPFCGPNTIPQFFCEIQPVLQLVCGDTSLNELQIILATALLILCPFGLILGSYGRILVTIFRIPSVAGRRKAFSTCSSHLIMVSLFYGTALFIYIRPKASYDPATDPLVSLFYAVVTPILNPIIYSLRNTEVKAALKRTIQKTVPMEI
An outline of the steps: as §1
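Further: active if original authors judged signal statistically different from baseline.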

Consider `CC(C)CS`, for which, in the assay with OR10A7 (Homo sapiens), the “odorant receptor agonist call” value was “inactive”.
Take `CC(=O)c1c(C)c([N+](=O)[O-])c(C(C)(C)C)c([N+](=O)[O-])c1C`: in the assay with O5AN1, the “odorant receptor agonist call” value was “active”. Besides, the “odorant receptor agonist call” value with OR10A2 (Homo sapiens), with OR10A4 (Homo sapiens), in the assay with OR10A5 (Homo sapiens), in the assay with OR10A6 (Homo sapiens), with OR10A7 (Homo sapiens) and with OR10AC1 (Homo sapiens) was “inactive” throughout. The “odorant receptor agonist call” value with OR10AD1 (Homo sapiens), with OR10AG1 (Homo sapiens) and with OR10C1 (Homo sapiens) was “inactive” in each case.
In the case of `CC1CC=CCCCCCCCCCC(=O)C1` (configuration not stated), the “odorant receptor agonist call” value with O5AN1 was “active”.
